Measured values reported in publication PMC2233905 (The Journal of General Physiology, 2004).

Key:
hEag1 channels [1] = biological target: T1, hEag1 channels (Homo sapiens, UniProt O95259); experiment: Whole-cell patch-clamp of hEag1 currents in stably transfected HEK-293 cells; format: cell-based
T1 sequence (O95259 1-989): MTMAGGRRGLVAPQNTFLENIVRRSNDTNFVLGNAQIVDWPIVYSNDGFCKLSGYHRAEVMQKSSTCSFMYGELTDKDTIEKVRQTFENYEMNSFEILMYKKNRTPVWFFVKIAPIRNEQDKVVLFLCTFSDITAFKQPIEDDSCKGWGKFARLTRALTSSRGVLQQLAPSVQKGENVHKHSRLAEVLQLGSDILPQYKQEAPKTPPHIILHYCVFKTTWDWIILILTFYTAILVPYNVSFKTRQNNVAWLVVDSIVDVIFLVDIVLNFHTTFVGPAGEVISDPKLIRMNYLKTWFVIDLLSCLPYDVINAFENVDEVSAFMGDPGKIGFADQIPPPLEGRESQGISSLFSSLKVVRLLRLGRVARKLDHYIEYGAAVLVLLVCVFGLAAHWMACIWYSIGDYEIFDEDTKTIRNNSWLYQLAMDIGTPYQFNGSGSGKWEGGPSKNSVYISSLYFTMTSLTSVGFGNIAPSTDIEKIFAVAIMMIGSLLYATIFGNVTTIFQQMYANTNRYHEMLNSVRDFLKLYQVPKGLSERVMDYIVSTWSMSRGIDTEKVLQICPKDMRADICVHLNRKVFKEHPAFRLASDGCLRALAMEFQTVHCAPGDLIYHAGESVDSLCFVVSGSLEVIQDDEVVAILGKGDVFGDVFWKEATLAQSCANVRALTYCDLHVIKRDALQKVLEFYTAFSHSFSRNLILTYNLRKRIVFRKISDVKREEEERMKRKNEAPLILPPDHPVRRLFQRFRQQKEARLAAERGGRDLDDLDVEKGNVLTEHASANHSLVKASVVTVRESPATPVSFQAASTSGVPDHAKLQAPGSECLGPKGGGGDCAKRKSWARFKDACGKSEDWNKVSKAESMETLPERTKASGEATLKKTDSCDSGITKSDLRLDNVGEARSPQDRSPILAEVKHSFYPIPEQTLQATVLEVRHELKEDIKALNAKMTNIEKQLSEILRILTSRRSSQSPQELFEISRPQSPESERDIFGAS

hEag1 channels [2] = biological target: T1, hEag1 channels; experiment: Outside-out patch recordings of hEag1 currents; format: cell-based
How it was run: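 Outside-out patches from hEag1-expressing cells at room temperature. Successive 6-s recordings at 80 mV; drug applied to the extracellular face for 2.5 s, then removed. Currents were divided point-wise by control traces, and the time course was fitted with a single exponential to give the block or equilibration time constant and the steady-state fraction blocked.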

[3] = 10 μM imipramine or 1 μM astemizole
[4] = 200 μM internal TEA, 80 mV, 10 μM imipramine or 1 μM astemizole
[5] = control, 80 mV, 10 μM imipramine or 1 μM astemizole
[6] = nonsaturating concentrations, 80 mV

- Kd (hEag1 channels [1]): 109 nM
- voltage dependence of block (hEag1 channels [1]): insensitive to membrane potential
- current blocked (hEag1 channels [1]; 100 nM astemizole in the presence of 5 μM imipramine, 60 mV): 38 ± 5%
- current blocked (hEag1 channels [1]; 100 nM astemizole, control external solution, 60 mV): 66 ± 3%
- k of exponential fit to τclose(V) (tail current deactivation) (hEag1 channels [1]; [3]): −0.025
- τ(0) of exponential fit to τclose(V) (tail current deactivation) (hEag1 channels [1]; [3]): 10.75 ms
- τ∞ of exponential fit to τclose(V) (tail current deactivation) (hEag1 channels [1]; [3]): 0.75 ms
- effect on whole-cell current when added to the intracellular solution (hEag1 channels [1]; 25 μM in intracellular pH 6.4 solution (unpublished data)): substantial block
- reduction of potency in the presence of internal TEA (hEag1 channels [1]; 200 μM internal TEA): ~50%
- current blocked (hEag1 channels [1]; [4]): 42 ± 12%
- τblock (hEag1 channels [1]; [4]): 1084 ± 158 ms
- effect of external TEA on the block (hEag1 channels [1]; 7 mM external TEA): did not affect
- IC50 (hEag1 channels [1]; IC50(V), voltage-independent line through IC50 data, test potentials 20–120 mV): 120 nM
- IC50 (hEag1 channels [1]; IC50, whole-cell, pHext//pHint 6.4//7.35): 419 ± 68 nM
- IC50 (hEag1 channels [1]; IC50, whole-cell, pHext//pHint 7.4//6.4): 54 ± 12 nM
- IC50 (hEag1 channels [1]; IC50, whole-cell, pHext//pHint 7.4//8.4): 556 ± 69 nM
- IC50 (hEag1 channels [1]; IC50, whole-cell, pHext//pHint 8.4//7.35): 37 ± 7 nM
- current blocked (hEag1 channels [1]; [5]): 87 ± 3%
- τblock (hEag1 channels [1]; [5]): 317 ± 73 ms
- slope of logIC50 versus difference between pHext and pHint (hEag1 channels [1]; linear fit): −0.53
- slope of linear fit of τblock^−1 versus concentration (hEag1 channels [1]; [6]): 4 s^−1μM^−1
- y intercept of linear fit of τblock^−1 versus concentration (hEag1 channels [1]; [6]): 0.4 µM
- time constant of block washout (hEag1 channels [1]; pHext 7.4, pHint 6.4): 235 s
- time course of block onset (hEag1 channels [1]; pHext 7.4, pHint 6.4, 250 nM astemizole): 60 s
- time constant of block washout (hEag1 channels [1]; pHext 7.4, pHint 8.4): 25 s
- time course of block onset (hEag1 channels [1]; pHext 7.4, pHint 8.4, 5 μM astemizole): 20 s
- Hill coefficient of dose–response plot (hEag1 channels [1]; whole-cell, 80 mV): 1.32
- Hill coefficient of fit to τblock versus concentration (hEag1 channels [1]; whole-cell, 80 mV): 1.32
- time constant of current decay (τblock) at the IC50 concentration (hEag1 channels [1]; whole-cell, 80 mV): ~500 ms
- τblock, maximum of Hill fit (hEag1 channels [1]; whole-cell, 80 mV): 1.33 s
- τblock, minimum of Hill fit (hEag1 channels [1]; whole-cell, 80 mV): 0.024 s
- time constant of block (equilibration of neutral drug) in outside-out patches (hEag1 channels [2]; bath pH 6.0, pipette pH 7.4): 1.7 s
- rate of the equilibration process across the membrane (hEag1 channels [2]; outside-out, bath pH 6.0): 0.6 s⁻¹
SMILES: COc1ccc(CCN2CCC(Nc3nc4ccccc4n3Cc3ccc(F)cc3)CC2)cc1 [astemizole]
